How the values were obtained:
[1] = Cytotoxicity against human HuH7 cells assessed as reduction in cell viability measured after 72 hrs by Hoechst/Alexa fluor 488 staining based Edu plus cell counting analysis; set-up: species or system Huh-7
How it was run: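 Huh7 cells were seeded at 1,200 per well and treated with a 20-point twofold compound dilution series for 72 h, with EdU added for the last 18-20 h. Cells were then fixed and permeabilized, nuclei stained with Hoechst, and EdU labelled with Alexa Fluor 488 by click reaction. Plates were scanned with 405 nm (420-500 nm) and 488 nm (500-530 nm) detection, giving CC50.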

[2] = MRT in male Wistar Han rat at 300 mg/kg, po administered as single dose post overnight fasting measured upto 24 hrs by LC-MS/MS analysis; type: ADME, organism-based; conditions: in vivo
How it was run: (§1)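 Male Wistar Han rats were given single oral rising doses of 10, 100 or 300 mpk. AUC, Cmax, Tmax and MRT were derived from plasma exposure.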

[3] = MRT in male Wistar Han rat at 100 mg/kg, po administered as single dose post overnight fasting measured upto 24 hrs by LC-MS/MS analysis; type: ADME, organism-based; conditions: in vivo; how it was run: as §1
[4] = MRT in male Wistar Han rat at 10 mg/kg, po administered as single dose post overnight fasting measured upto 24 hrs by LC-MS/MS analysis; type: ADME, organism-based; conditions: in vivo; how it was run: as §1
[5] = Tmax in male Wistar Han rat at 300 mg/kg, po administered as single dose post overnight fasting measured upto 24 hrs by LC-MS/MS analysis; type: ADME, organism-based; conditions: in vivo; how it was run: as §1
[6] = Tmax in male Wistar Han rat at 100 mg/kg, po administered as single dose post overnight fasting measured upto 24 hrs by LC-MS/MS analysis; type: ADME, organism-based; conditions: in vivo; how it was run: as §1
[7] = Tmax in male Wistar Han rat at 10 mg/kg, po administered as single dose post overnight fasting measured upto 24 hrs by LC-MS/MS analysis; type: ADME, organism-based; conditions: in vivo; how it was run: as §1
[8] = Cmax in male Wistar Han rat at 300 mg/kg, po administered as single dose post overnight fasting measured upto 24 hrs by LC-MS/MS analysis; type: ADME, organism-based; set-up: route oral, dose 300 mg/kg, time <=24; conditions: in vivo; how it was run: as §1
[9] = Cmax in male Wistar Han rat at 100 mg/kg, po administered as single dose post overnight fasting measured upto 24 hrs by LC-MS/MS analysis; type: ADME, organism-based; set-up: route oral, dose 100 mg/kg, time <=24; conditions: in vivo; how it was run: as §1
[10] = Cmax in male Wistar Han rat at 10 mg/kg, po administered as single dose post overnight fasting measured upto 24 hrs by LC-MS/MS analysis; type: ADME, organism-based; set-up: route oral, dose 10 mg/kg, time <=24; conditions: in vivo; how it was run: as §1
[11] = AUC in male Wistar Han rat at 300 mg/kg, po administered as single dose post overnight fasting measured upto 24 hrs by LC-MS/MS analysis; type: ADME, organism-based; set-up: route oral, dose 300 mg/kg, time <=24; conditions: in vivo; how it was run: as §1
[12] = AUC in male Wistar Han rat at 100 mg/kg, po administered as single dose post overnight fasting measured upto 24 hrs by LC-MS/MS analysis; type: ADME, organism-based; set-up: route oral, dose 100 mg/kg, time <=24; conditions: in vivo; how it was run: as §1
[13] = AUC in male Wistar Han rat at 10 mg/kg, po administered as single dose post overnight fasting measured upto 24 hrs by LC-MS/MS analysis; type: ADME, organism-based; set-up: route oral, dose 10 mg/kg, time <=24; conditions: in vivo; how it was run: as §1
[14] = Oral bioavailability in Beagle dog at 5 mg/kg post overnight fasting measured upto 24 hrs by LC-MS/MS analysis; type: ADME, organism-based, Canis lupus familiaris; conditions: in vivo
How it was run: (§2)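 Overnight-fasted male Wistar Han rats or Beagle dogs, two animals per group, 24 h study. IV in 60% PEG200 (rat 2 mg/kg, dog 1 mg/kg). PO in 10% Tween (rat 10 mg/kg, dog 5 mg/kg). Blood sampled up to 24 h, plasma separated by centrifugation, and drug measured by LC/MS. MRT reported for the IV route.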

[15] = Drug concentration in Beagle dog at 5 mg/kg, po measured after 24 hrs by LC/MS analysis; type: ADME, organism-based, Canis lupus familiaris; conditions: in vivo, read-out: Drug uptake; how it was run: as §2
[16] = Cmax in Beagle dog at 5 mg/kg, po administered post overnight fasting measured upto 24 hrs by LC-MS/MS analysis; type: ADME, organism-based, Canis lupus familiaris; set-up: route oral, dose 5 mg/kg, time <=24; conditions: in vivo; how it was run: as §2
[17] = AUC in Beagle dog at 5 mg/kg, po administered post overnight fasting measured upto 24 hrs by LC-MS/MS analysis; type: ADME, organism-based, Canis lupus familiaris; set-up: route oral, dose 5 mg/kg, time <=24; conditions: in vivo; how it was run: as §2
[18] = Clearance in Beagle dog at 1 mg/kg, iv administered post overnight fasting measured upto 24 hrs by LC-MS/MS analysis; type: ADME, organism-based, Canis lupus familiaris; conditions: in vivo; how it was run: as §2
[19] = Mean residence time in Beagle dog at 1 mg/kg, iv administered post overnight fasting measured upto 24 hrs by LC-MS/MS analysis; conditions: in vivo

SMILES	CC50 at 72 h [1] [µM]	MRT [2] [h]	MRT [3] [h]	MRT [4] [h]	Tmax [5] [h]	Tmax [6] [h]	Tmax [7] [h]	Cmax [8] [nM]	Cmax [9] [nM]	Cmax [10] [nM]	AUC at 24 h [11] [µM·h]	AUC at 24 h [12] [µM·h]	AUC at 24 h [13] [µM·h]	bioavailability [14] [%]	concentration at 24 h [15] [nM]	Cmax [16] [nM]	AUC at 24 h [17] [µM·h]	clearance [18] [mL/min/kg]	MRT [19] [h]
COC(=O)N[C@H](C(=O)N1CCC[C@H]1c1ncc(-c2cc(F)c3c(c2)OC(c2ccc4c(c2)OCCC4)n2c-3cc3cc(-c4cnc([C@@H]5CCCN5C(=O)[C@@H](NC(=O)OC)C(C)C)[nH]4)ccc32)[nH]1)C(C)C (some centres undefined)	> 50																		
COC(=O)N[C@H](C(=O)N1CCC[C@H]1c1ncc(-c2cc(F)c3c(c2)OC(c2ccc4c(c2)OCCC4)n2c-3cc3cc(-c4cnc([C@@H]5CCCN5C(=O)[C@@H](NC(=O)OC)C(C)C)[nH]4)ccc32)[nH]1)C(C)C.Cl.Cl (some centres undefined)		11	13	8.5	8	5	5	400	350	40	4.9	5.9	0.42	16	51	1220	6.92	2	11.4

— ChEMBL document CHEMBL4715796, “Discovery of Chromane Containing Hepatitis C Virus (HCV) NS5A Inhibitors with Improved Potency against Resistance-Associated Variants” (J Med Chem, 2016)
